Tests used:
P388 [1] = experiment: Antitumor activity against mouse P388 cells allografted in mouse at 3.13 mg/kg, ip; format: functional; settings: route intraperitoneal
In short: (§1)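 P-388 lymphocytic leukemia in mice, run by NCI Division of Cancer Treatment standard protocol. Drug given intraperitoneally once daily on days 1-9, dose in mg/kg, with H2O, H2O + Tween 80 or saline as vehicle. Read-out is T/C = treated/control mean or median survival time × 100, and ≥125% counts as significant. Active results were repeated in at least one more experiment.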

P388 [2] = experiment: Antitumor activity against mouse P388 cells allografted in mouse at 6.25 mg/kg, ip; format: functional; settings: route intraperitoneal; in short: as §1
P388 [3] = experiment: Antitumor activity against mouse P388 cells allografted in mouse at 12.5 mg/kg, ip; format: functional; settings: route intraperitoneal; in short: as §1
P388 [4] = experiment: Antitumor activity against mouse P388 cells allografted in mouse at 18.8 mg/kg, ip; format: functional; settings: route intraperitoneal; in short: as §1
P388 [5] = experiment: Antitumor activity against mouse P388 cells allografted in mouse at 9 mg/kg, ip; format: functional; settings: route intraperitoneal; in short: as §1
P388 [6] = experiment: Antitumor activity against mouse P388 cells allografted in mouse at 100 mg/kg, ip; format: functional; settings: route intraperitoneal; in short: as §1
P388 [7] = experiment: Antitumor activity against mouse P388 cells allografted in mouse at 25 mg/kg, ip; format: functional; settings: route intraperitoneal; in short: as §1
P388 [8] = experiment: Antitumor activity against mouse P388 cells allografted in mouse at 6 mg/kg, ip; format: functional; settings: route intraperitoneal; in short: as §1
P388 [9] = experiment: Antitumor activity against mouse P388 cells allografted in mouse at 50 mg/kg, ip; format: functional; settings: route intraperitoneal; in short: as §1
Mus musculus = experiment: Toxicity in mouse P388 cells allografted mouse at 25 mg/kg, ip; format: organism-based; design: dose 25 mg/kg, route intraperitoneal; settings: in vivo

Structure (SMILES): [Br-].c1ccc([P+](CCN2Cc3ccccc3C2)(c2ccccc2)c2ccccc2)cc1
- T/C (P388 [1]; dose 6.25 mg/kg, in the assay text read “at 6.25 mg/kg” for “at 3.13 mg/kg”): 114%
- T/C (P388 [2]): 114%

Structure (SMILES): BrCC[P+](c1ccccc1)(c1ccccc1)c1ccccc1.[Br-]
- T/C (P388 [1]; dose 3.13 mg/kg): 127%

Structure (SMILES): O=C1c2ccccc2C(=O)N1CC[P+](c1ccccc1)(c1ccccc1)c1ccccc1.[Br-]
- T/C (P388 [3]): 160%

Structure (SMILES): O.O=C1c2ccccc2C(=O)N1C[P+](c1ccccc1)(c1ccccc1)c1ccccc1.[Br-]
- T/C (P388 [4]): 136%

Structure (SMILES): O.O=C1c2ccccc2C(=O)N1CCC[P+](c1ccccc1)(c1ccccc1)c1ccccc1.[Br-]
- T/C (P388 [3]): 151%

Structure (SMILES): O=C1c2ccccc2C(=O)N1CCCC[P+](c1ccccc1)(c1ccccc1)c1ccccc1.[Br-]
- T/C (P388 [5]): 121%

Structure (SMILES): CCCC[P+](CCCC)(CCCC)CCN1C(=O)c2ccccc2C1=O.O.[Br-]
- T/C (P388 [6]): 116%

Structure (SMILES): N#CCC[P+](CCC#N)(CCC#N)CCN1C(=O)c2ccccc2C1=O.O.[Br-]
- T/C (P388 [7]): 117%

Structure (SMILES): O=C1c2ccccc2C(=O)N1CC[P+](Cc1ccccc1)(Cc1ccccc1)Cc1ccccc1.[Br-]
- T/C (P388 [7]): 112%

Structure (SMILES): O=C1c2ccccc2C(=O)N1CC[P+](C1CCCCC1)(C1CCCCC1)C1CCCCC1.[Br-]
- T/C (P388 [7]): 118%

Structure (SMILES): COc1ccc([P+](CCN2C(=O)c3ccccc3C2=O)(c2ccc(OC)cc2)c2ccc(OC)cc2)cc1.O.[Br-]
- T/C (P388 [8]): 134%

Structure (SMILES): Cc1ccc([P+](CCN2C(=O)c3ccccc3C2=O)(c2ccc(C)cc2)c2ccc(C)cc2)cc1.O.[Br-]
- T/C (P388 [2]): 134%

Structure (SMILES): O.O=C1c2ccccc2C(=O)N1CC[P+](c1ccc(Cl)cc1)(c1ccc(Cl)cc1)c1ccc(Cl)cc1.[Br-]
- T/C (P388 [2]): 110%

Structure (SMILES): O.O=C1c2cccc([N+](=O)[O-])c2C(=O)N1CC[P+](c1ccccc1)(c1ccccc1)c1ccccc1.[Br-]
- T/C (P388 [9]): 109%

Structure (SMILES): Cc1cccc2c1C(=O)N(CC[P+](c1ccccc1)(c1ccccc1)c1ccccc1)C2=O.[Br-]
- T/C (P388 [1]; dose 3.13 mg/kg): 140%

Structure (SMILES): Cc1ccc2c(c1)C(=O)N(CC[P+](c1ccccc1)(c1ccccc1)c1ccccc1)C2=O.[Br-]
- T/C (P388 [2]): 139%

Structure (SMILES): O.O=C1c2ccc([N+](=O)[O-])cc2C(=O)N1CC[P+](c1ccccc1)(c1ccccc1)c1ccccc1.[Br-]
- T/C (P388 [7]): 107%

Structure (SMILES): O=C1C=CC(=O)N1CC[P+](c1ccccc1)(c1ccccc1)c1ccccc1.[Br-]
- T/C (P388 [7]): 120%

Structure (SMILES): O.O=C1C2CC=CCC2C(=O)N1CC[P+](c1ccccc1)(c1ccccc1)c1ccccc1.[Br-] (stereo unspecified)
- T/C (P388 [7]): 115%

Structure (SMILES): O.O=C1c2ccccc2C(=O)N1CC[P+](c1ccccc1)(c1ccccc1)c1ccccc1.[Cl-]
- T/C (P388 [2]): 133%

Structure (SMILES): Br.O.[Br-].c1ccc([P+](CCN2Cc3ccccc3C2)(c2ccccc2)c2ccccc2)cc1
- T/C (P388 [2]): 118%

Structure (SMILES): COCC[P+](c1ccccc1)(c1ccccc1)c1ccccc1.[Br-]
- T/C (P388 [3]): 123%

Structure (SMILES): O.O=c1c2cc3c(=O)n(CC[P+](c4ccccc4)(c4ccccc4)c4ccccc4)c(=O)c3cc2c(=O)n1CC[P+](c1ccccc1)(c1ccccc1)c1ccccc1.[Br-].[Br-]
- T/C (P388 [7]): 18%
- Activity (Mus musculus): Toxic

Structure (SMILES): O=C1c2ccccc2C(=O)N1CCP(=O)(c1ccccc1)c1ccccc1
- T/C (P388 [7]): 106%
